Activity calls are given as the source filed them. No cut-off for these calls is given here.
Tests used:
Oocyte [1] = test: Allosteric modulation of gamma-aminobutyric acid receptor A alpha1beta2gamma2S expressed in Xenopus oocytes assessed as potentiation of GABA-mediated chloride current at 0.1 to 500 uM by voltage clamp analysis relative to control; format: cell-based
Summary of the method: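 Two-electrode voltage clamp on Xenopus oocytes injected with α1, β2, γ2S cRNA at a 1:1:10 ratio, recorded on days 1–5 at a holding potential of […]. Bath: 90 mM NaCl, 1 mM KCl, 1 mM MgCl2, 1 mM CaCl2, 5 mM HEPES pH 7.4. Compound was co-applied by fast perfusion with GABA EC5-10 (typically 3–10 μM). Potentiation was calculated as I(GABA+Comp)/IGABA − 1, and concentration-response curves were fitted by nonlinear regression.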

[2] = (§1) Allosteric modulation of gamma-aminobutyric acid receptor A alpha1beta2gamma2S expressed in Xenopus oocytes assessed as potentiation of GABA-mediated chloride current by voltage clamp analysis; format: cell-based; conditions: Oocyte
Summary of the method: (§2)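 Oocytes were injected with α1β2γ2S, α1β3γ2S, α2β2γ2S, α3β2γ2S or α5β2γ2S cRNAs at a 1:1:10 ratio. Two-electrode voltage clamp was run 1–5 days post-injection in HEPES-buffered saline at pH 7.4. Compounds in GABA EC5–10 (3–10 μM) were given by automated fast perfusion: screening at 10 and 100 μM (n = 2), otherwise concentration series. Potentiation = I(GABA+Comp)/IGABA − 1, with nonlinear regression fits.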

Oocyte [3] = test: Allosteric modulation of gamma-aminobutyric acid receptor A alpha1beta2gamma2S expressed in Xenopus oocytes assessed as potentiation of GABA-mediated chloride current at 30 uM by voltage clamp analysis; format: cell-based; summary of the method: as §2
Oocyte [4] = test: Allosteric modulation of gamma-aminobutyric acid receptor A alpha1beta2gamma2S expressed in Xenopus oocytes assessed as potentiation of GABA-mediated chloride current at 100 uM by voltage clamp analysis; format: cell-based; summary of the method: as §2
[5] = target: T1, GABA-A receptor; GABA-A site (alpha1/beta2 interface) (Homo sapiens) (UniProt P14867+P47870); test: Allosteric modulation of gamma-aminobutyric acid receptor A alpha1beta2 expressed in Xenopus oocytes assessed as potentiation of GABA-mediated chloride current at 30 uM by voltage clamp analysis; format: cell-based; conditions: Oocyte
[6] = target: T1, GABA-A receptor; GABA-A site (alpha1/beta2 interface) (Homo sapiens); test: Allosteric modulation of gamma-aminobutyric acid receptor A alpha1beta2 expressed in Xenopus oocytes assessed as potentiation of GABA-mediated chloride current at 100 uM by voltage clamp analysis; format: cell-based; conditions: Oocyte
Oocyte [7] = test: Agonist activity at gamma-aminobutyric acid receptor A alpha1beta1gamma2S expressed in Xenopus oocytes assessed as potentiation of GABA-mediated chloride current at 300 uM by voltage clamp analysis; format: functional, cell-based
Summary of the method: (§3)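 α1β1γ2S cRNAs (3:1:10) injected into Xenopus oocytes and recorded 1–5 days later by two-microelectrode voltage clamp. Bath was 90 mM NaCl, 1 mM KCl, 1 mM MgCl2, 1 mM CaCl2, 5 mM HEPES, pH 7.4. Compound was co-applied by fast perfusion with GABA at EC5–10 (3–10 μM). Enhancement = I(GABA+Comp)/IGABA − 1. Concentration-response curves fitted by nonlinear regression.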

Oocyte [8] = test: Agonist activity at gamma-aminobutyric acid receptor A alpha1beta2gamma2S expressed in Xenopus oocytes assessed as potentiation of GABA-mediated chloride current by voltage clamp analysis; format: functional, cell-based; summary of the method: as §2
Oocyte [9] = test: Agonist activity at gamma-aminobutyric acid receptor A alpha1beta3gamma2S expressed in Xenopus oocytes assessed as potentiation of GABA-mediated chloride current by voltage clamp analysis; format: functional, cell-based; summary of the method: as §2
Oocyte [10] = test: Agonist activity at gamma-aminobutyric acid receptor A alpha2beta2gamma2S expressed in Xenopus oocytes assessed as potentiation of GABA-mediated chloride current by voltage clamp analysis; format: functional, cell-based; summary of the method: as §2
Oocyte [11] = test: Agonist activity at gamma-aminobutyric acid receptor A alpha3beta2gamma2S expressed in Xenopus oocytes assessed as potentiation of GABA-mediated chloride current by voltage clamp analysis; format: functional, cell-based; summary of the method: as §2
Oocyte [12] = test: Agonist activity at gamma-aminobutyric acid receptor A alpha5beta2gamma2S expressed in Xenopus oocytes assessed as potentiation of GABA-mediated chloride current by voltage clamp analysis; format: functional, cell-based; summary of the method: as §2
Oocyte [13] = test: Allosteric modulation of gamma-aminobutyric acid receptor A alpha1beta2gamma2S expressed in Xenopus oocytes assessed as potentiation of GABA-mediated chloride current at 500 uM by voltage clamp analysis relative to control; format: cell-based; summary of the method: as §2
Oocyte [14] = test: Allosteric modulation of gamma-aminobutyric acid receptor A alpha5beta2gamma2S expressed in Xenopus oocytes assessed as potentiation of GABA-mediated chloride current at 0.1 to 500 uM by voltage clamp analysis relative to control; format: cell-based; summary of the method: as §2
Oocyte [15] = test: Allosteric modulation of gamma-aminobutyric acid receptor A alpha3beta2gamma2S expressed in Xenopus oocytes assessed as potentiation of GABA-mediated chloride current at 0.1 to 500 uM by voltage clamp analysis relative to control; format: cell-based; summary of the method: as §2
Oocyte [16] = test: Allosteric modulation of gamma-aminobutyric acid receptor A alpha2beta2gamma2S expressed in Xenopus oocytes assessed as potentiation of GABA-mediated chloride current at 0.1 to 500 uM by voltage clamp analysis relative to control; format: cell-based; summary of the method: as §2
Oocyte [17] = test: Allosteric modulation of gamma-aminobutyric acid receptor A alpha1beta3gamma2S expressed in Xenopus oocytes assessed as potentiation of GABA-mediated chloride current at 0.1 to 500 uM by voltage clamp analysis relative to control; format: cell-based; summary of the method: as §2
Oocyte [18] = test: Allosteric modulation of gamma-aminobutyric acid receptor A alpha1beta1gamma2S expressed in Xenopus oocytes assessed as potentiation of GABA-mediated chloride current at 0.1 to 500 uM by voltage clamp analysis relative to control; format: cell-based; summary of the method: as §3
[19] = (§4) Allosteric modulation of gamma-aminobutyric acid receptor A alpha5beta2gamma2S expressed in Xenopus oocytes assessed as potentiation of GABA-mediated chloride current by voltage clamp analysis relative to control; format: cell-based; conditions: Oocyte; summary of the method: as §2
Oocyte [20] = test: as §4; format: cell-based; summary of the method: as §2
[21] = (§5) Allosteric modulation of gamma-aminobutyric acid receptor A alpha3beta2gamma2S expressed in Xenopus oocytes assessed as potentiation of GABA-mediated chloride current by voltage clamp analysis; format: cell-based; conditions: Oocyte; summary of the method: as §2
Oocyte [22] = test: as §5; format: cell-based; summary of the method: as §2
[23] = (§6) Allosteric modulation of gamma-aminobutyric acid receptor A alpha2beta2gamma2S expressed in Xenopus oocytes assessed as potentiation of GABA-mediated chloride current by voltage clamp analysis; format: cell-based; conditions: Oocyte; summary of the method: as §2
Oocyte [24] = test: as §6; format: cell-based; summary of the method: as §2
[25] = (§7) Allosteric modulation of gamma-aminobutyric acid receptor A alpha1beta3gamma2S expressed in Xenopus oocytes assessed as potentiation of GABA-mediated chloride current by voltage clamp analysis; format: cell-based; conditions: Oocyte; summary of the method: as §2
Oocyte [26] = test: as §7; format: cell-based; summary of the method: as §2
Oocyte [27] = test: as §1; format: cell-based; summary of the method: as §2
[28] = (§8) Allosteric modulation of gamma-aminobutyric acid receptor A alpha1beta1gamma2S expressed in Xenopus oocytes assessed as potentiation of GABA-mediated chloride current by voltage clamp analysis; format: cell-based; conditions: Oocyte; summary of the method: as §3
Oocyte [29] = test: as §8; format: cell-based; summary of the method: as §3
Mus musculus [30] = test: Anxiolytic activity in C57Bl/6N mouse assessed as ambulation distance at 3 mg/kg, ip measured after 30 mins by open field test ( Rvb = 31.8 +/- 1.7 m); format: functional; conditions: route intraperitoneal
Mus musculus [31] = test: Anxiolytic activity in C57Bl/6N mouse assessed as ambulation distance at 30 mg/kg, ip measured after 30 mins by open field test ( Rvb = 31.8 +/- 1.7 m); format: functional; conditions: route intraperitoneal
Oocyte [32] = test: Ratio of isopimaric acid EC50 to compound EC50 for gamma-aminobutyric acid receptor A alpha1beta1gamma2S expressed in Xenopus oocytes assessed as potentiation of GABA-mediated chloride current by voltage clamp analysis; format: cell-based
Oocyte [33] = test: Ratio of isopimaric acid EC50 to compound EC50 for gamma-aminobutyric acid receptor A alpha1beta2gamma2S expressed in Xenopus oocytes assessed as potentiation of GABA-mediated chloride current by voltage clamp analysis; format: cell-based
Oocyte [34] = test: Ratio of isopimaric acid EC50 to compound EC50 for gamma-aminobutyric acid receptor A alpha1beta3gamma2S expressed in Xenopus oocytes assessed as potentiation of GABA-mediated chloride current by voltage clamp analysis; format: cell-based
Oocyte [35] = test: Ratio of isopimaric acid EC50 to compound EC50 for gamma-aminobutyric acid receptor A alpha2beta2gamma2S expressed in Xenopus oocytes assessed as potentiation of GABA-mediated chloride current by voltage clamp analysis; format: cell-based
Oocyte [36] = test: Ratio of isopimaric acid EC50 to compound EC50 for gamma-aminobutyric acid receptor A alpha3beta2gamma2S expressed in Xenopus oocytes assessed as potentiation of GABA-mediated chloride current by voltage clamp analysis; format: cell-based
Oocyte [37] = test: Ratio of isopimaric acid EC50 to compound EC50 for gamma-aminobutyric acid receptor A alpha5beta2gamma2S expressed in Xenopus oocytes assessed as potentiation of GABA-mediated chloride current by voltage clamp analysis; format: cell-based
Oocyte [38] = test: Ratio of isopimaric acid Imax to compound Imax for gamma-aminobutyric acid receptor A alpha1beta1gamma2S expressed in Xenopus oocytes assessed as potentiation of GABA-mediated chloride current at 0.1 to 500 uM by voltage clamp analysis; format: cell-based
Oocyte [39] = test: Ratio of isopimaric acid Imax to compound Imax for gamma-aminobutyric acid receptor A alpha1beta2gamma2S expressed in Xenopus oocytes assessed as potentiation of GABA-mediated chloride current at 0.1 to 500 uM by voltage clamp analysis; format: cell-based
Oocyte [40] = test: Ratio of isopimaric acid Imax to compound Imax for gamma-aminobutyric acid receptor A alpha1beta3gamma2S expressed in Xenopus oocytes assessed as potentiation of GABA-mediated chloride current at 0.1 to 500 uM by voltage clamp analysis; format: cell-based
Oocyte [41] = test: Ratio of isopimaric acid Imax to compound Imax for gamma-aminobutyric acid receptor A alpha2beta2gamma2S expressed in Xenopus oocytes assessed as potentiation of GABA-mediated chloride current at 0.1 to 500 uM by voltage clamp analysis; format: cell-based
Oocyte [42] = test: Ratio of isopimaric acid Imax to compound Imax for gamma-aminobutyric acid receptor A alpha3beta2gamma2S expressed in Xenopus oocytes assessed as potentiation of GABA-mediated chloride current at 0.1 to 500 uM by voltage clamp analysis; format: cell-based
Oocyte [43] = test: Ratio of isopimaric acid Imax to compound Imax for gamma-aminobutyric acid receptor A alpha5beta2gamma2S expressed in Xenopus oocytes assessed as potentiation of GABA-mediated chloride current at 0.1 to 500 uM by voltage clamp analysis; format: cell-based

## CCc1cc2c(s1)N(C)C(=O)CN=C2c1ccccc1Cl [CLOTIAZEPAM]
Oocyte [1]
  Imax: 260%
[2]
  EC50: 0.184 µM

## C=C[C@@]1(C)CC[C@H]2C(=CC[C@@H]3[C@]2(C)CCC[C@@]3(C)C(=O)O)C1 [ISOPIMARIC ACID]
Oocyte [3]
  Activity: Active
Oocyte [4]
  Activity: Active
[5]
  Activity: Active
[6]
  Activity: Active
Oocyte [7]
  Activity: inactive
Oocyte [8]
  Activity: inactive
Oocyte [9]
  Activity: inactive
Oocyte [10]
  Activity: inactive
Oocyte [11]
  Activity: inactive
Oocyte [12]
  Activity: inactive
Oocyte [13]
  Imax: 425%
Oocyte [14]
  Imax: 472%
Oocyte [15]
  Imax: 1070%
Oocyte [16]
  Imax: 1030%
Oocyte [17]
  Imax: 476%
Oocyte [18]
  Imax: 716%
[19]
  EC50: 317 µM
Oocyte [20]
  Activity: Dose-dependent effect
[21]
  EC50: 724 µM
Oocyte [22]
  Activity: Dose-dependent effect
[23]
  EC50: 365 µM
Oocyte [24]
  Activity: Dose-dependent effect
[25]
  EC50: 257 µM
Oocyte [26]
  Activity: Dose-dependent effect
[2]
  EC50: 142 µM
Oocyte [27]
  Activity: Dose-dependent effect
[28]
  EC50: 290 µM
Oocyte [29]
  Activity: Dose-dependent effect

## Cc1ncc2n1-c1ccc(Cl)cc1C(c1ccccc1F)=NC2 [MIDAZOLAM]
Oocyte [1]
  Imax: 342%
[2]
  EC50: 0.143 µM

## C=C[C@]1(C)C=C2CC[C@@H]3[C@](C)(CCC[C@@]3(C)C(=O)O)[C@H]2CC1 [SANDARACOPIMARIC ACID]
Oocyte [3]
  Activity: Active
Oocyte [4]
  Activity: Active
[5]
  Activity: Active
[6]
  Activity: Active
Oocyte [7]
  Activity: inactive
Oocyte [8]
  Activity: inactive
Oocyte [9]
  Activity: inactive
Oocyte [10]
  Activity: inactive
Oocyte [11]
  Activity: inactive
Oocyte [12]
  Activity: inactive
Mus musculus [30]
  Activity: 25.1 m
Mus musculus [31]
  Activity: 22.3 m
Oocyte [32]
  Ratio EC50: 6.02
Oocyte [14]
  Imax: 513%
Oocyte [15]
  Imax: 1100%
Oocyte [16]
  Imax: 1090%
Oocyte [17]
  Imax: 520%
Oocyte [1]
  Imax: 856%
Oocyte [18]
  Imax: 502%
[19]
  EC50: 40.7 µM
Oocyte [20]
  Activity: Dose-dependent effect
[21]
  EC50: 56.6 µM
Oocyte [22]
  Activity: Dose-dependent effect
[23]
  EC50: 31.2 µM
Oocyte [24]
  Activity: Dose-dependent effect
[25]
  EC50: 24.9 µM
Oocyte [26]
  Activity: Dose-dependent effect
[2]
  EC50: 33.3 µM
Oocyte [27]
  Activity: Dose-dependent effect
[28]
  EC50: 48.1 µM
Oocyte [29]
  Activity: Dose-dependent effect
Oocyte [33]
  Ratio EC50: 4.25
Oocyte [34]
  Ratio EC50: 10.3
Oocyte [35]
  Ratio EC50: 11.7
Oocyte [36]
  Ratio EC50: 12.8
Oocyte [37]
  Ratio EC50: 7.79
Oocyte [38]
  Ratio: 1.43
Oocyte [39]
  Ratio: 0.5
Oocyte [40]
  Ratio: 0.92
Oocyte [41]
  Ratio: 0.94
Oocyte [42]
  Ratio: 0.98
Oocyte [43]
  Ratio: 0.92

## Cc1nnc2n1-c1ccc(Cl)cc1C(c1ccccc1Cl)=NC2 [TRIAZOLAM]
Oocyte [1]
  Imax: 253%
[2]
  EC50: 0.022 µM

From ChEMBL document CHEMBL2146456, “Identification and characterization of GABA(A) receptor modulatory diterpenes from Biota orientalis that decrease locomotor activity in mice” (J Nat Prod, 2011)
